Activity calls are given as the source filed them. The rule behind the calls is not given here.
Key:
Nucleic Acid [1] = test: Binding affinity to human 21-TT G-quadruplex DNA structure assessed as first step association constant by electrospray ionization mass spectrometry; format: nucleic-acid assay
How it was run: (§1)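 ESI-MS in 150 mM ammonium acetate; DNA 5 μM final (per duplex or quadruplex unit); ligand at drug/DNA ratios 0.5 to 4. Methanol (15%) added just before injection, after binding equilibrium. K1 and K2 for 1:1 and 2:1 complexes, and % bound DNA, taken from relative peak intensities assuming equal response factors. At least three repeats.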

BJ [2] = test: Induction of DNA damage response in human BJ cells expressing SV40 early region EHLT assessed as phosphorylation of […] after 24 hrs by immunofluorescence method; format: functional, cell-based
How it was run: (§2)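 BJ-EHLT and BJ-hTERT fibroblasts exposed to a range of concentrations for 24 h. Fixed in 2% formaldehyde, permeabilized in 0.25% Triton X-100, immunostained for γ-H2AX and 53BP1. Percentage of positive cells scored. Three independent experiments, SD.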

BJ [3] = test: Delocalization of TRF2 protein from […] in human BJ cells expressing SV40 early protein EHLT by chromatin immunoprecipitation assay; format: functional, cell-based
How it was run: (§3)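 BJ-EHLT cells treated 24 or 72 h. Formaldehyde-crosslinked chromatin immunoprecipitated with anti-TRF1, anti-TRF2 or anti-POT1; β-actin antibody as negative control. Precipitates blotted and probed for telomeric repeats (ALU probe as nonspecific). Densitometry gives percentage of precipitated DNA relative to input (10% and 1%). Four independent experiments, SD.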

BJ [4] = test: Induction of telomere dysfunction induced foci n human BJ cells expressing SV40 early protein EHLT assessed as increase in 53BP1/TRF1 co-localization by Deconvolution microscopy; format: functional, cell-based
How it was run: (§4)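 BJ-EHLT cells stained for TRF1 together with γ-H2AX or 53BP1 and imaged by deconvolution microscopy. Cells with four or more γ-H2AX/TRF1 foci scored as TIF positive; percentage of TIF-positive cells and mean TIFs per nucleus recorded. Mean of three experiments, SD.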

Nucleic Acid [5] = test: Binding affinity to human DK66 duplex DNA structure assessed as bound DNA at 5:20 DNA to drug ratio by electrospray ionization mass spectrometry; format: nucleic-acid assay; how it was run: as §1
BJ [6] = test: Cell cycle arrest in human BJ cells expressing TERT assessed as accumulation at G2/M stage at 0.5 uM after 24 hrs by propidium iodide staining based flow cytometry (reference value: 17%); format: ADME
Nucleic Acid [7] = test: Binding affinity to human 21-TT G-quadruplex DNA structure at 1:1 DNA to calf thymus DNA ratio by competitive inhibition assay; format: nucleic-acid assay; set-up: concentration or dose not given beside the values
How it was run: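 ESI-MS competition: quadruplex DNA and ligand each 5 μM final, plus calf thymus DNA at duplex/quadruplex ratios 1 and 5 (by phosphate concentration), in ammonium acetate. Percentage bound quadruplex and normalized bound quadruplex (N%) measured by mass spectrometry. SD over at least three independent experiments.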

BJ [8] = test: Delocalization of POT1 protein from […] in human BJ cells expressing SV40 early protein EHLT after 24 hrs by chromatin immunoprecipitation assay; format: functional, cell-based; how it was run: as §3
BJ [9] = test: Cell cycle arrest in human BJ cells expressing TERT assessed as accumulation at G0/G1 stage at 0.5 uM after 48 hrs by propidium iodide staining based flow cytometry (reference value: 80%); format: ADME
BJ [10] = test: Cell cycle arrest in human BJ cells expressing TERT assessed as accumulation at G0/G1 stage at 0.5 uM after 24 hrs by propidium iodide staining based flow cytometry (reference value: 61%); format: ADME
BJ [11] = test: Antiproliferative activity against human BJ cells expressing SV40 early region EHLT at 0.5 uM after 24 hrs by Coulter counter method; format: functional, cell-based; conditions: TDE = time-dependent effect, in the assay text read “after 2 to 8 days” for “after 24 hrs”
How it was run: (§5)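 Cells seeded at 5 ×10^4 per dish; compounds freshly dissolved and added to the medium 24 h after plating, at 0.5 μM or 3 μM (3 μM only for one derivative). Cell number by Coulter counting and viability by trypan blue exclusion daily, day 1 to day 8. Growth inhibition of treated vs untreated cells calculated at days 2, 4, 6 and 8. Representative experiments in quintuplicate, SD shown.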

PC-3 = test: Antiproliferative activity against human PC3 after 2 to 8 days by trypan blue assay; format: functional, cell-based; how it was run: as §5
BJ [12] = test: Cell cycle arrest in human BJ cells expressing TERT assessed as accumulation at S stage at 0.5 uM after 48 hrs by propidium iodide staining based flow cytometry (reference value: 12%); format: ADME
BJ [13] = test: Induction of DNA damage response in human BJ cells expressing SV40 early region EHLT assessed as phosphorylation of gamma H2AX at 0.25 uM after 24 hrs by immunofluorescence method; format: functional, cell-based; how it was run: as §2
BJ [14] = test: Induction of DNA damage response in human BJ cells expressing SV40 early protein EHLT assessed as accumulation of PCNA in S-phase by Hoechst staining based Leica deconvolution microscopic analysis; format: functional, cell-based
How it was run: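 BJ-EHLT cells co-immunostained for γ-H2AX and PCNA, nuclei counterstained with Hoechst, imaged by deconvolution microscopy. Percentages of γ-H2AX+/PCNA− and γ-H2AX+/PCNA+ nuclei scored. Mean of three independent experiments.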

BJ [15] = test: Cell cycle arrest in human BJ cells expressing TERT assessed as accumulation at S stage at 0.5 uM after 24 hrs by propidium iodide staining based flow cytometry (reference value: 21%); format: ADME
BJ [16] = test: Induction of telomere dysfunction induced foci n human BJ cells expressing SV40 early protein EHLT assessed as increase in gamma H2AX/TRF1 co-localization by Deconvolution microscopy; format: functional, cell-based; how it was run: as §4
BJ [17] = test: Delocalization of TRF1 protein from […] in human BJ cells expressing SV40 early protein EHLT by chromatin immunoprecipitation assay; format: functional, cell-based; how it was run: as §3
BJ [18] = test: Induction of telomere dysfunction induced foci n human BJ cells expressing SV40 early protein EHLT assessed as increase in gamma H2AX/TRF1 co-localization at 1 uM by Deconvolution microscopy; format: functional; how it was run: as §4
Nucleic Acid [19] = test: Stabilization of human duplex DNA T-loop assessed as change in melting temperature at 1 uM by FRET assay; format: nucleic-acid assay
BJ [20] = test: Induction of DNA damage response in human BJ cells expressing human TERT assessed as phosphorylation of gamma H2AX at 1 uM after 24 hrs by immunofluorescence; format: functional, cell-based; how it was run: as §2
BJ [21] = test: Cell cycle arrest in human BJ cells expressing TERT assessed as accumulation at G2/M stage at 0.5 uM after 96 hrs by propidium iodide staining based flow cytometry (reference value: 4%); format: ADME
Nucleic Acid [22] = test: Binding affinity to human 21-TT G-quadruplex DNA structure assessed as bound DNA at 5:5 DNA to drug ratio by electrospray ionization mass spectrometry; format: nucleic-acid assay; how it was run: as §1
BJ [23] = test: Induction of DNA damage n human BJ cells expressing SV40 early protein EHLT assessed as increase in gamma-H2Ax phosphorylation at 0.5 uM; format: functional; how it was run: as §2
BJ [24] = test: Induction of DNA damage response in human BJ cells expressing human TERT assessed as phosphorylation of […] at 1 uM after 24 hrs by immunofluorescence; format: functional, cell-based; how it was run: as §2
BJ [25] = test: Delocalization of POT1 protein from […] in human BJ cells expressing SV40 early protein EHLT after 72 hrs by chromatin immunoprecipitation assay; format: functional, cell-based; how it was run: as §3
Nucleic Acid [26] = test: Stabilization of 21-mer human F21T G4-telomeric quadruplex assessed as change in melting temperature at 1 uM by FRET assay; format: nucleic-acid assay
BJ [27] = test: Cell cycle arrest in human BJ cells expressing TERT assessed as accumulation at G2/M stage at 0.5 uM after 48 hrs by propidium iodide staining based flow cytometry (reference value: 6%); format: ADME

SMILES: O=C1c2ccc3c4ccc5c6c(cc(N7CCCCC7)c(c7ccc(c2c37)C(=O)N1CCOCCN1CCCCC1)c64)C(=O)N(CCOCCN1CCCCC1)C5=O
- log Ks (Nucleic Acid [1]): 5.8
- Activity (BJ [2]): Active
- Activity (BJ [3]): inactive
- Activity (BJ [4]): Active
- Activity (Nucleic Acid [5]): 21%
- Activity (BJ [6]): 16.1%
- Activity (Nucleic Acid [7]): 47%
- Activity (BJ [8]): Active
- Activity (BJ [9]): 78.4%
- Activity (BJ [10]): 62.8%
- Activity (BJ [11]): tde
- Activity (PC-3): Active
- Activity (BJ [12]): 14%
- Activity (BJ [13]): Active
- Activity (BJ [14]): Active
- Activity (BJ [15]): 21.1%
- Activity (BJ [16]): Active
- Activity (BJ [17]): inactive
- Activity (BJ [18]): 50%
- ΔTm (Nucleic Acid [19]): -0.2 °C
- Activity (BJ [20]): inactive
- Activity (BJ [21]): 2.2%
- Activity (Nucleic Acid [22]): 56%
- Activity (BJ [23]): 50%
- Activity (BJ [24]): inactive
- Activity (BJ [25]): Active
- ΔTm (Nucleic Acid [26]): 23 °C
- Activity (BJ [27]): 7.6%
